Reference: ChEMBL document CHEMBL4689842, “EUbOPEN Chemogenomics Library wave 1” (2021)

Test system: Fibroblast
Assay: Multiplex assay against human fibroblast
Assay type: toxicity, cell-based
How it was run: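 Live cells were stained at seeding with Hoechst33342, BioTracker Green Microtubule Cytoskeleton Dye, MitoTracker Red and Annexin V Alexa Fluor 680, then imaged on a CQ1 microscope at 37°C and 5% CO2 after compound addition. CellPathfinder machine-learning gating split cells into Hoechst high-intensity objects or normal cells. Normal cells were split into healthy, pyknosed or fragmented nuclei, and pyknosed cells into mitotic or apoptotic. Tubulin, mitochondrial-mass and membrane-permeability phenotypes are per cents of healthy-nucleus cells.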

[1] = 12 h, 1 µM, compound concentration 1 uM, replicate 1
[2] = 12 h, 1 µM, compound concentration 1 uM, replicate 2
[3] = 12 h, 10 µM, compound concentration 10 uM, replicate 1
[4] = 12 h, 10 µM, compound concentration 10 uM, replicate 2
[5] = 24 h, 1 µM, compound concentration 1 uM, replicate 1
[6] = 24 h, 1 µM, compound concentration 1 uM, replicate 2
[7] = 24 h, 10 µM, compound concentration 10 uM, replicate 1
[8] = 24 h, 10 µM, compound concentration 10 uM, replicate 2
[9] = 48 h, 1 µM, compound concentration 1 uM, replicate 1
[10] = 48 h, 1 µM, compound concentration 1 uM, replicate 2
[11] = 48 h, 10 µM, compound concentration 10 uM, replicate 1
[12] = 48 h, 10 µM, compound concentration 10 uM, replicate 2

Q: Which “Population Apoptotic (%)” value [1] does the source give for CNc1cc(Oc2cc(C(=O)Nc3cc(N4CCN(C)CC4)cc(C(F)(F)F)c3)ccc2C)ncn1 here?
A: 61%

Q: And the “Population Fragmented Nuclei (%)” value [1]?
A: 31%

Q: What about the “Population Healthy Nuclei (%)” value [1] of the same compound?
A: 39%

Q: And the “Population Hoechst High Intensity Objects (%)” value [1]?
A: 9%

Q: What about the “Population Membrane Permeable-Phenotype (%)” value [1] of the same compound?
A: 25%

Q: What about the “Population Mitochondria Different-Phenotype (%)” value [1] of the same compound?
A: 17%

Q: What about the “Population Mitotic Cells (%)” value [1] of the same compound?
A: 38%

Q: What about the “Population Normal (%)” value [1] of the same compound?
A: 90%

Q: And the “Population Pyknosed Nuclei (%)” value [1]?
A: 29%

Q: What about the “Population Tubulin-Different-Phenotype (%)” value [1] of the same compound?
A: 53%

Q: What about the “Total Cell Count” value [1] of the same compound?
A: 147

Q: What about the “Population Apoptotic (%)” value [2] of the same compound?
A: 54%

Q: And the “Population Fragmented Nuclei (%)” value [2]?
A: 10%

Q: And the “Population Healthy Nuclei (%)” value [2]?
A: 73%

Q: What about the “Population Hoechst High Intensity Objects (%)” value [2] of the same compound?
A: 2%

Q: And the “Population Membrane Permeable-Phenotype (%)” value [2]?
A: 10%

Q: What about the “Population Mitochondria Different-Phenotype (%)” value [2] of the same compound?
A: 60%

Q: What about the “Population Mitotic Cells (%)” value [2] of the same compound?
A: 45%

Q: What about the “Population Normal (%)” value [2] of the same compound?
A: 97%

Q: And the “Population Pyknosed Nuclei (%)” value [2]?
A: 16%

Q: And the “Population Tubulin-Different-Phenotype (%)” value [2]?
A: 52%

Q: And the “Total Cell Count” value [2]?
A: 56

Q: What about the “Population Apoptotic (%)” value [3] of the same compound?
A: 54%

Q: And the “Population Fragmented Nuclei (%)” value [3]?
A: 27%

Q: And the “Population Healthy Nuclei (%)” value [3]?
A: 26%

Q: What about the “Population Hoechst High Intensity Objects (%)” value [3] of the same compound?
A: 18%

Q: What about the “Population Membrane Permeable-Phenotype (%)” value [3] of the same compound?
A: 37%

Q: And the “Population Mitochondria Different-Phenotype (%)” value [3]?
A: 45%

Q: And the “Population Mitotic Cells (%)” value [3]?
A: 45%

Q: And the “Population Normal (%)” value [3]?
A: 81%

Q: And the “Population Pyknosed Nuclei (%)” value [3]?
A: 46%

Q: And the “Population Tubulin-Different-Phenotype (%)” value [3]?
A: 65%

Q: What about the “Total Cell Count” value [3] of the same compound?
A: 186

Q: And the “Population Apoptotic (%)” value [4]?
A: 73%

Q: And the “Population Fragmented Nuclei (%)” value [4]?
A: 24%

Q: And the “Population Healthy Nuclei (%)” value [4]?
A: 13%

Q: What about the “Population Hoechst High Intensity Objects (%)” value [4] of the same compound?
A: 33%

Q: What about the “Population Membrane Permeable-Phenotype (%)” value [4] of the same compound?
A: 58%

Q: And the “Population Mitochondria Different-Phenotype (%)” value [4]?
A: 66%

Q: And the “Population Mitotic Cells (%)” value [4]?
A: 26%

Q: And the “Population Normal (%)” value [4]?
A: 66%

Q: And the “Population Pyknosed Nuclei (%)” value [4]?
A: 61%

Q: What about the “Population Tubulin-Different-Phenotype (%)” value [4] of the same compound?
A: 66%

Q: And the “Total Cell Count” value [4]?
A: 70

Q: What about the “Population Apoptotic (%)” value [5] of the same compound?
A: 61%

Q: And the “Population Fragmented Nuclei (%)” value [5]?
A: 30%

Q: And the “Population Healthy Nuclei (%)” value [5]?
A: 38%

Q: And the “Population Hoechst High Intensity Objects (%)” value [5]?
A: 11%

Q: What about the “Population Membrane Permeable-Phenotype (%)” value [5] of the same compound?
A: 16%

Q: And the “Population Mitochondria Different-Phenotype (%)” value [5]?
A: 10%

Q: What about the “Population Mitotic Cells (%)” value [5] of the same compound?
A: 38%

Q: And the “Population Normal (%)” value [5]?
A: 88%

Q: What about the “Population Pyknosed Nuclei (%)” value [5] of the same compound?
A: 30%

Q: What about the “Population Tubulin-Different-Phenotype (%)” value [5] of the same compound?
A: 71%

Q: What about the “Total Cell Count” value [5] of the same compound?
A: 163

Q: And the “Population Apoptotic (%)” value [6]?
A: 50%

Q: And the “Population Fragmented Nuclei (%)” value [6]?
A: 16%

Q: What about the “Population Healthy Nuclei (%)” value [6] of the same compound?
A: 63%

Q: What about the “Population Hoechst High Intensity Objects (%)” value [6] of the same compound?
A: 6%

Q: And the “Population Membrane Permeable-Phenotype (%)” value [6]?
A: 13%

Q: And the “Population Mitochondria Different-Phenotype (%)” value [6]?
A: 68%

Q: What about the “Population Mitotic Cells (%)” value [6] of the same compound?
A: 50%

Q: And the “Population Normal (%)” value [6]?
A: 93%

Q: What about the “Population Pyknosed Nuclei (%)” value [6] of the same compound?
A: 19%

Q: What about the “Population Tubulin-Different-Phenotype (%)” value [6] of the same compound?
A: 51%

Q: And the “Total Cell Count” value [6]?
A: 58

Q: What about the “Population Apoptotic (%)” value [7] of the same compound?
A: 80%

Q: What about the “Population Fragmented Nuclei (%)” value [7] of the same compound?
A: 34%

Q: What about the “Population Healthy Nuclei (%)” value [7] of the same compound?
A: 19%

Q: And the “Population Hoechst High Intensity Objects (%)” value [7]?
A: 18%

Q: What about the “Population Membrane Permeable-Phenotype (%)” value [7] of the same compound?
A: 15%

Q: What about the “Population Mitochondria Different-Phenotype (%)” value [7] of the same compound?
A: 57%

Q: And the “Population Mitotic Cells (%)” value [7]?
A: 19%

Q: And the “Population Normal (%)” value [7]?
A: 81%

Q: And the “Population Pyknosed Nuclei (%)” value [7]?
A: 45%

Q: What about the “Population Tubulin-Different-Phenotype (%)” value [7] of the same compound?
A: 76%

Q: And the “Total Cell Count” value [7]?
A: 163

Q: And the “Population Apoptotic (%)” value [8]?
A: 76%

Q: What about the “Population Fragmented Nuclei (%)” value [8] of the same compound?
A: 16%

Q: And the “Population Healthy Nuclei (%)” value [8]?
A: 23%

Q: And the “Population Hoechst High Intensity Objects (%)” value [8]?
A: 48%

Q: And the “Population Membrane Permeable-Phenotype (%)” value [8]?
A: 80%

Q: What about the “Population Mitochondria Different-Phenotype (%)” value [8] of the same compound?
A: 80%

Q: And the “Population Mitotic Cells (%)” value [8]?
A: 23%

Q: What about the “Population Normal (%)” value [8] of the same compound?
A: 51%

Q: What about the “Population Pyknosed Nuclei (%)” value [8] of the same compound?
A: 60%

Q: What about the “Population Tubulin-Different-Phenotype (%)” value [8] of the same compound?
A: 80%

Q: What about the “Total Cell Count” value [8] of the same compound?
A: 76

Q: What about the “Population Apoptotic (%)” value [9] of the same compound?
A: 84%

Q: What about the “Population Fragmented Nuclei (%)” value [9] of the same compound?
A: 37%

Q: What about the “Population Healthy Nuclei (%)” value [9] of the same compound?
A: 43%

Q: What about the “Population Hoechst High Intensity Objects (%)” value [9] of the same compound?
A: 15%

Q: And the “Population Membrane Permeable-Phenotype (%)” value [9]?
A: 12%

Q: What about the “Population Mitochondria Different-Phenotype (%)” value [9] of the same compound?
A: 10%

Q: And the “Population Mitotic Cells (%)” value [9]?
A: 16%

Q: What about the “Population Normal (%)” value [9] of the same compound?
A: 84%

Q: What about the “Population Pyknosed Nuclei (%)” value [9] of the same compound?
A: 19%

Q: And the “Population Tubulin-Different-Phenotype (%)” value [9]?
A: 65%

Q: And the “Total Cell Count” value [9]?
A: 150

Q: And the “Population Apoptotic (%)” value [10]?
A: 60%

Q: And the “Population Fragmented Nuclei (%)” value [10]?
A: 43%

Q: What about the “Population Healthy Nuclei (%)” value [10] of the same compound?
A: 52%

Q: What about the “Population Hoechst High Intensity Objects (%)” value [10] of the same compound?
A: 23%

Q: And the “Population Mitochondria Different-Phenotype (%)” value [10]?
A: 3%

Q: What about the “Population Mitotic Cells (%)” value [10] of the same compound?
A: 40%

Q: What about the “Population Normal (%)” value [10] of the same compound?
A: 76%

Q: And the “Population Pyknosed Nuclei (%)” value [10]?
A: 4%

Q: What about the “Population Tubulin-Different-Phenotype (%)” value [10] of the same compound?
A: 49%

Q: And the “Total Cell Count” value [10]?
A: 158

Q: And the “Population Apoptotic (%)” value [11]?
A: 75%

Q: And the “Population Fragmented Nuclei (%)” value [11]?
A: 59%

Q: And the “Population Healthy Nuclei (%)” value [11]?
A: 10%

Q: And the “Population Hoechst High Intensity Objects (%)” value [11]?
A: 30%

Q: And the “Population Membrane Permeable-Phenotype (%)” value [11]?
A: 36%

Q: And the “Population Mitochondria Different-Phenotype (%)” value [11]?
A: 54%

Q: What about the “Population Mitotic Cells (%)” value [11] of the same compound?
A: 24%

Q: What about the “Population Normal (%)” value [11] of the same compound?
A: 69%

Q: What about the “Population Pyknosed Nuclei (%)” value [11] of the same compound?
A: 30%

Q: And the “Population Tubulin-Different-Phenotype (%)” value [11]?
A: 72%

Q: And the “Total Cell Count” value [11]?
A: 155

Q: And the “Population Apoptotic (%)” value [12]?
A: 100%

Q: What about the “Population Fragmented Nuclei (%)” value [12] of the same compound?
A: 84%

Q: What about the “Population Healthy Nuclei (%)” value [12] of the same compound?
A: 11%

Q: And the “Population Hoechst High Intensity Objects (%)” value [12]?
A: 34%

Q: And the “Population Membrane Permeable-Phenotype (%)” value [12]?
A: 20%

Q: And the “Population Mitochondria Different-Phenotype (%)” value [12]?
A: 80%

Q: What about the “Population Mitotic Cells (%)” value [12] of the same compound?
A: 0%

Q: What about the “Population Normal (%)” value [12] of the same compound?
A: 65%

Q: And the “Population Pyknosed Nuclei (%)” value [12]?
A: 4%

Q: What about the “Population Tubulin-Different-Phenotype (%)” value [12] of the same compound?
A: 80%

Q: What about the “Total Cell Count” value [12] of the same compound?
A: 67
